# From ChEMBL document CHEMBL1141420, “Towards a new generation of potential antipsychotic agents combining D2 and 5-HT1A receptor activities” (J Med Chem, 2007)
# Activity calls are given as the source filed them. No cut-off for these calls is given here.
# Key:
# [1] = molecular target: D(2) dopamine receptor (Rattus norvegicus, UniProt P61169); experiment: Displacement of [3H]YM-09151-2 from rat striatum D2 receptor
# [2] = test system: Rattus norvegicus; experiment: Normalizing effect on methylphenidate-induced behaviours in ip dosed rat after 30 min; type: functional; conditions: for ED50: 0.5 h
# Outline: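 Rats given methylphenidate 40 mg/kg i.p. plus compound i.p. (10 mL/kg; doses as free base), seven per dose. Over 10 min starting 30 min after injection, locomotion, rearing, sniffing, gnawing and licking scored in 10 s observations repeated 10 times. Normalization judged against saline and methylphenidate controls.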
# [3] = molecular target: T1, 5-hydroxytryptamine receptor 1A (Homo sapiens, UniProt P08908); experiment: Agonist activity at human 5HT1A receptor in HeLa cells assessed as stimulation of [35S]GTP-gamma-S binding; type: functional, cell-based
# T1 sequence (P08908 whole entry): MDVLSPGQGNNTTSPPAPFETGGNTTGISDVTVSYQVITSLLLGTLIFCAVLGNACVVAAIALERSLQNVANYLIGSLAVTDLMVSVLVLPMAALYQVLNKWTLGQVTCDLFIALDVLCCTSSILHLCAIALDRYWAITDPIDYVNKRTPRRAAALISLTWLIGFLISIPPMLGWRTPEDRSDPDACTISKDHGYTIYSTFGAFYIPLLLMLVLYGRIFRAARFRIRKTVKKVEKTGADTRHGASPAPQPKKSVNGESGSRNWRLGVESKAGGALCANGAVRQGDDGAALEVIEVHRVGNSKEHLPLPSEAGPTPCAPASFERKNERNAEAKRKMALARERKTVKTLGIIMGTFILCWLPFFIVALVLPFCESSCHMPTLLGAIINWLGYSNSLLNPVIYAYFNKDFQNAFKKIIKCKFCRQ
# Outline: (§1)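 Membranes from HeLa cells expressing human 5-HT1A, prepared by homogenisation and 40 000 g spins in Hepes/EDTA, incubated with compound 1 h at 30 °C. [35S]GTPγS added at 0.1 nM final, then 30 min at 30 °C. Filtration and scintillation counting. Six concentrations from 10^-10 to 10^-5 M, triplicate, three experiments.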
# [4] = molecular target: T2, 5-hydroxytryptamine receptor 1A (Rattus norvegicus, UniProt P19327); experiment: Displacement of [3H]OH-DPAT from rat cortex 5HT1A receptor
# T2 sequence (P19327 whole entry): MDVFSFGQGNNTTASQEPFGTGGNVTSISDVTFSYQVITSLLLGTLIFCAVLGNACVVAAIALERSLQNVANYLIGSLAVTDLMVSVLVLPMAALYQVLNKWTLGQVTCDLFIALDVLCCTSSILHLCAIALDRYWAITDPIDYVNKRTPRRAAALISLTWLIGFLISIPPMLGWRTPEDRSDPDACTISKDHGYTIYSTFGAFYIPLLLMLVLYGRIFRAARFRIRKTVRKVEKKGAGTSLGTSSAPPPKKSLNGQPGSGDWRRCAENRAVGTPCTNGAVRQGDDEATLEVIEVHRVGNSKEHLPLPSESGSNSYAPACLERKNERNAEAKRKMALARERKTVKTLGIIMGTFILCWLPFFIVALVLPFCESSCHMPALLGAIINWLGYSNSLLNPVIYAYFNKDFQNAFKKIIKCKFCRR
# [5] = molecular target: T3, 5-hydroxytryptamine receptor 1A (Homo sapiens) (UniProt P08908); experiment: Agonist activity at human 5HT1A receptor in HeLa cells assessed as stimulation of [35S]GTPgammaS binding relative to serotonin; type: functional, cell-based; outline: as §1
# T3 sequence (whole entry): T1 sequence (P08908 whole entry)
# [6] = molecular target: 5-hydroxytryptamine receptor 2A (Rattus norvegicus, UniProt P14842); experiment: Displacement of [3H]ketanserin from rat cortex 5HT2A receptor
# Chain of 5-hydroxytryptamine receptor 2A (P14842 whole entry): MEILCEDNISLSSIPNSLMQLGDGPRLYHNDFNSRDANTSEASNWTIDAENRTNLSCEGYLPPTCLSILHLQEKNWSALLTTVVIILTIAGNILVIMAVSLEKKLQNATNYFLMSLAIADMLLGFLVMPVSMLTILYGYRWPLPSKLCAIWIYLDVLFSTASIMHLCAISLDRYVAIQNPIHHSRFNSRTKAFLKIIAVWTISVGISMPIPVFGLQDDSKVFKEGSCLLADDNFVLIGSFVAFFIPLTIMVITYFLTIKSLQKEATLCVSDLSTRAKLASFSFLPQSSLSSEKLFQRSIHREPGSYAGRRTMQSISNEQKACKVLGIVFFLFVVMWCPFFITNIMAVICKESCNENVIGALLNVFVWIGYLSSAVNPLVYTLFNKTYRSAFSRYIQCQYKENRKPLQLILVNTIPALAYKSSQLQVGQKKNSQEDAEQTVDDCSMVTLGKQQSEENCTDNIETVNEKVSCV
# [7] = test system: Rattus norvegicus; experiment: Induction of catalepsy in ip dosed rat after 60 min by crossed-leg position test; type: functional; conditions: 1 h
# Outline: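 Rats dosed i.p. (10 mL/kg; doses as free base), seven per dose. From 60 min, hind limbs crossed over the ipsilateral forelimbs and time held recorded, up to 30 s. Repeated at 3 and 6 min and the three trials averaged. Incidence taken as catalepsy lasting 30 s.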
# [8] = test system: Rattus norvegicus; experiment: Induction of flat body posture in ip dosed rat after 15 min; type: functional; conditions: 0.25 h
# Outline: (§2)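 Rats given compound i.p. (10 mL/kg; doses as free base), five per dose, observed individually for 10 min from 15 min post-injection. LLR scored present if uninterrupted for ≥3 s, in 10 cycles; response was ≥1 positive score. FBP scored present only if seen over the whole period.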
# [9] = test system: Rattus norvegicus; experiment: Induction of lower lip retraction in ip dosed rat after 15 min; type: functional; conditions: 0.25 h; outline: as §2
# [10] = molecular target: D(2) dopamine receptor (Rattus norvegicus) (UniProt P61169)
# Chain of D(2) dopamine receptor (Rattus norvegicus) (P61169 whole entry): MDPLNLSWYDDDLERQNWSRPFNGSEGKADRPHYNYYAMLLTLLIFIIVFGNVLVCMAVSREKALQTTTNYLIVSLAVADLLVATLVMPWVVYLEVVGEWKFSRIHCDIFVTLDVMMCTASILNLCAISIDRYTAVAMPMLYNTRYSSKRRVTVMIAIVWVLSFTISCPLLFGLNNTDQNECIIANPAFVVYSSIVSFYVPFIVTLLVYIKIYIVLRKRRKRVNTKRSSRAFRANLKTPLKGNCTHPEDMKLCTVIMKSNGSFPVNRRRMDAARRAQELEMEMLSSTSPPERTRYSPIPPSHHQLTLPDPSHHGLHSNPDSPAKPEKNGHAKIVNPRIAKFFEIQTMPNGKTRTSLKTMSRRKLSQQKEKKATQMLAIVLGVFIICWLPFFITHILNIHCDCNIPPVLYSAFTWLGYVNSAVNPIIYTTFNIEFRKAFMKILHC
# [11] = test system: Rattus norvegicus; experiment: Ratio of ED50 for LLR induction to ED50 for normalization in ip dosed rat; type: functional
# [12] = test system: Rattus norvegicus; experiment: Ratio of ED50 for catalepsy induction to ED50 for normalization in ip dosed rat; type: functional
# [13] = test system: Rattus norvegicus; experiment: Induction of forepaw treading in rat at 40 mg/kg, ip; type: functional, organism-based; design: dose 40 mg/kg
# Chain of D(2) dopamine receptor (P61169 whole entry): as above
SMILES,Ki [1],Activity [2],EC50 [3],Ki [4],Emax [5],Ki [6],ED50 [7],ED50 [2],ED50 [8],ED50 [9],pKb [10],Ratio ED50 [11],Ratio ED50 [12],Activity [13]
CCC1(C)Cc2cccc(OCCNCc3cccc(C4=CCCC4)c3)c2O1 (stereo unspecified),11.5 nM,Active,32.4 nM,5.5 nM,77.7%,–,–,–,–,–,–,–,–,–
CC(C)Oc1ccccc1OCCNCc1cccc(C2CCCC2)c1,0.562 nM,–,195 nM,16.6 nM,71.2%,302 nM,–,–,–,–,–,–,–,–
CC(C)Oc1ccccc1OCCNCc1cccc(C2CC2)c1,0.603 nM,–,> 10000 nM,61.7 nM,–,110 nM,–,–,–,–,–,–,–,–
CC(C)Oc1ccccc1OCCNCc1cccc(-c2ccsc2)c1,0.275 nM,–,67.6 nM,34.7 nM,47.7%,347 nM,–,–,–,–,–,–,–,–
C1=C(c2cccc(CNCCOc3cccc4c3OCO4)c2)CCC1,2.57 nM,–,135 nM,20.9 nM,70.7%,–,–,–,–,–,–,–,–,–
CC(C)Oc1ccccc1OCCNCc1cccc(-c2ccccc2)c1,0.195 nM,–,1410 nM,26.3 nM,73.9%,724 nM,–,–,–,–,–,–,–,–
C1=C(c2cccc(CNCCOc3cccc4c3OC3(CC3)C4)c2)CCC1,1.12 nM,Active,33.9 nM,6.17 nM,93.8%,–,–,–,–,–,–,–,–,–
C1=C(c2cccc(CNCCOc3cccc4c3OCCO4)c2)CCC1,0.776 nM,Active,6.46 nM,1.7 nM,68.9%,–,–,–,–,–,–,–,–,–
CCCN(CCC)C1CCc2cccc(O)c2C1 (stereo unspecified) [8-OH-DPAT],–,–,–,–,82%,–,> 10 mg/kg,> 10 mg/kg,0.28 mg/kg,0.09 mg/kg,–,–,–,–
CC1(C)Cc2cccc(OCCNCc3cccc(C4=CCCC4)c3)c2O1,0.417 nM,–,10 nM,5.75 nM,85.6%,–,> 40 mg/kg,1.1 mg/kg,32 mg/kg,8.3 mg/kg,8.29,7.5,>36,inactive
CC(C)Oc1ccccc1OCCNCc1cccc(C2=CCCCCC2)c1,3.09 nM,–,1550 nM,22.9 nM,86.5%,1050 nM,–,–,–,–,–,–,–,–
Fc1ccc(-c2cncc(CNC[C@H]3CCc4ccccc4O3)c2)cc1 [SARIZOTAN],19.1 nM,–,77.6 nM,2.24 nM,66.5%,2140 nM,–,–,–,–,–,–,–,–
CC1(C)Oc2cccc(OCCNCc3cccc(C4=CCCC4)c3)c2O1,1.23 nM,Active,24.5 nM,9.55 nM,90.6%,–,–,–,–,–,–,–,–,–
O=c1[nH]c2cccc(N3CCN(Cc4cccc(-c5ccccc5)c4)CC3)c2o1 [BIFEPRUNOX],1.55 nM,–,324 nM,64.6 nM,60.8%,3310 nM,–,–,–,–,–,–,–,–
CC(C)Oc1ccccc1OCCNCc1cccc(-c2ccco2)c1,0.339 nM,–,> 10000 nM,67.6 nM,–,372 nM,–,–,–,–,–,–,–,–
CC1(C)Cc2cccc(OCCNCc3cncc(C4=CCCC4)c3)c2O1,0.275 nM,–,2.88 nM,0.955 nM,72.4%,–,> 40 mg/kg,0.29 mg/kg,4.7 mg/kg,1.8 mg/kg,9.29,6.2,>137,inactive
CC1(C)COc2c(OCCNCc3cccc(C4=CCCC4)c3)cccc21,0.813 nM,Active,112 nM,42.7 nM,72.4%,–,–,–,–,–,–,–,–,–
C1=C(c2cncc(CNCCOc3cccc4c3OC3(CC3)C4)c2)CCC1,0.447 nM,Active,2.63 nM,3.63 nM,78.5%,–,–,–,–,–,–,–,–,–
Fc1ccc(-c2cncc(CN3CCN(c4cccc5c4OCCO5)CC3)c2)cc1 [ADOPRAZINE],–,–,5.89 nM,2.29 nM,45.3%,724 nM,> 40 mg/kg,1.4 mg/kg,1.7 mg/kg,0.32 mg/kg,7.81,–,–,–
O=C(CCCN1CCC(O)(c2ccc(Cl)cc2)CC1)c1ccc(F)cc1 [HALOPERIDOL],–,–,–,–,–,–,0.3 mg/kg,0.31 mg/kg,–,–,–,–,–,–
CC(C)Oc1ccccc1OCCNCc1cccc(C2=CCCC2)c1,0.501 nM,–,69.2 nM,29.5 nM,54%,646 nM,–,–,–,–,–,–,–,–
CC(C)Oc1ccccc1OCCNCc1cccc(-c2cccs2)c1,0.562 nM,–,> 10000 nM,46.8 nM,–,562 nM,–,–,–,–,–,–,–,–
CC(C)Oc1ccccc1OCCNCc1cccc(C2=CCCCC2)c1,1.55 nM,–,46.8 nM,12.3 nM,69.8%,191 nM,–,–,–,–,–,–,–,–
